Experimental data published in ChEMBL document CHEMBL4304791, “DABMA: A Derivative of ABMA with Improved Broad-Spectrum Inhibitory Activity of Toxins and Viruses” (ACS Med Chem Lett, 2019).
Activity calls are given as the source filed them. The rule behind the calls is not given here.

Tests used:
A549 [1] = assay: Cytoprotection activity against diphtheria toxin-induced cytotoxicity against human A549 cells assessed as effect on protein synthesis incubated for 20 hrs followed by replacement of [14c]-Leucine containing medium and measured after 4 hrs by liquid scintillation analysis; type: functional, cell-based
How it was run: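 A549 cells were incubated with compound and then challenged with increasing DT concentrations. DT cytotoxicity was read as protein synthesis inhibition. Data are mean of duplicate wells ± SD from one representative experiment (n = 3).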

[2] = Cytotoxicity against human A549 cells assessed as reduction in cell viability incubated for 24 hrs by Alamar blue assay; type: cell-based
How it was run: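 A549 cytotoxicity by Alamar Blue viability assay; duplicate wells, mean ± SD, one representative experiment (n = 3).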

HUVEC = assay: Cytoprotection activity in HUVEC assessed as inhibition of diphtheria induced toxicity by measuring protein synthesis at 15 to 60 uM incubated for 20 hrs followed by replacement of [14c]-Leucine containing medium and measured after 4 hrs by liquid scintillation analysis; type: functional, cell-based; settings: Homo sapiens
PC-3 = assay: Cytoprotection activity in human PC3 cells assessed as inhibition of diphtheria induced toxicity incubated for 20 hrs followed by replacement of [14c]-Leucine containing medium and measured after 4 hrs by liquid scintillation analysis; type: functional, cell-based
Vero [3] = assay: Inhibition of TcdB-induced cytotoxicity against African green monkey Vero cells assessed as reversal of toxin-induced cell rounding after 4 hrs by inverted microscopic analysis; type: functional, cell-based; settings: Chlorocebus sabaeus
How it was run: (§1)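 Vero cells were given compound (30 μM) or DMSO, then increasing doses of TcdB for 4 h or TcsL for 16 h. Cell rounding was imaged by inverted microscope. Rounded cells were counted and normalised to total Hoechst-counterstained cells (>100 cells per treatment).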

Vero [4] = assay: Inhibition of TcsL-induced cytotoxicity against African green monkey Vero cells assessed as reversal of toxin-induced cell rounding after 16 hrs by inverted microscopic analysis; type: functional, cell-based; settings: Chlorocebus sabaeus; how it was run: as §1
L929 = assay: Cytoprotective activity in Pseudomonas aeruginosa exotoxin-induced toxicity in mouse L929 cells assessed as protection of protein synthesis after 18 hrs followed by replacement of [14c]-Leucine containing medium and measured after 4 hrs by liquid scintillation analysis by liquid scintillation analysis; type: functional, cell-based
How it was run: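 L929 cells were intoxicated with increasing doses of Pseudomonas exotoxin A for 18 h with compound (30 μM) or DMSO present. Protein synthesis was measured; duplicate wells, mean ± SD, one representative experiment (n = 3).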

A549 [5] = assay: Induction of lysosomal activation in human A549 cells assessed as increase in endosomal volume by measuring Lamp 1 expression at 30 uM incubated for 6 hrs by immunostaining based confocal microscopic analysis; type: functional, cell-based
A549 [6] = assay: Induction of morphological changes in human A549 cells assessed as change in mitochondria at 30 uM incubated for 24 hrs by MitoTracker Red based inverted microscopic method; type: functional, cell-based
Vero [7] = assay: Selectivity index, ratio of CC50 for cytotoxicity against African green monkey Vero cells to EC50 for cytoprotective activity in TcdB-induced cytotoxicity in African green monkey Vero cells; set-up: species or system Chlorocebus sabaeus
HeLa = assay: Cytotoxicity against human HeLa cells assessed as reduction in cell viability at >100 uM incubated for 20 hrs by Alamar blue assay; type: cell-based
[8] = Selectivity index, ratio of CC50 for cytotoxicity against human HeLa cells to ratio of EC50 for Antiviral activity against Zaire EBOV-mayinga strain expressing GFP infected in human HeLa cells; type: toxicity, cell-based; settings: read-out: Ratio CC50/EC50

Question: With `COc1ccc(Br)cc1CNC12CC3CC(C)(CC(C)(C3)C1)C2` as the molecule, how does the EC50 (A549 [1]) read?
Answer: The EC50 was 25.7 µM.

Question: What about the CC50 at 24 h [2] of the same molecule?
Answer: Its CC50 at 24 h is 120 µM.

Question: What about the Activity (HUVEC) of the same molecule?
Answer: Its Activity is “Active”.

Question: And the Activity (PC-3)?
Answer: The Activity was “Active”.

Question: And the EC50 (Vero [3])?
Answer: Its EC50 is 38.6 µM.

Question: And the EC50 (Vero [4])?
Answer: The EC50 was 15.8 µM.

Question: And the EC50 (L929)?
Answer: The EC50 was 20.8 µM.

Question: What about the Activity (A549 [5]) of the same molecule?
Answer: Its Activity is “Active”.

Question: What about the Activity (A549 [6]) of the same molecule?
Answer: Its Activity is “inactive”.

Question: What about the “Ratio CC50/EC50” value (Vero [7]) of the same molecule?
Answer: Its value is 6.34.

Question: What about the Activity (HeLa) of the same molecule?
Answer: Its Activity is “Toxic”.

Question: What about the selectivity ratio [8] of the same molecule?
Answer: Its selectivity ratio is 120.
